Test results published in PubChem BioAssay AID504767 (Southern Research Specialized Biocontainment Screening …, 2011).
The source made the active and inactive calls.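 The calls were made as follows: active = target-selective compounds that prevent over 30% of T7 phage killing of the bacteria in the dose series; inactive = the rest.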

Experiment: K1 capsule specificity via T7 phage lysis, dose response, selectivity assay for bacterial capsule biogenesis inhibitors, EV36 strain, set 4 (AID 504767)
Settings: E. coli EV36 T7 phage lysis; series mostly up to 100 µM; bacterial growth OD600 3 h p.i., % of EV36+DMSO+T7 control (lower = more lysis): at the top concentration
In short: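 System – Escherichia coli EV36, a K1:K-12 hybrid strain · Repeats – quadruplicate · Technique – OD600 absorbance · Probe or stimulus – T7 bacteriophage · Timing – 1.5 h compound at 37 °C, read 3 h post-infection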
In the case of `O=C(Nc1nc2c(F)cc(F)cc2s1)c1cccnc1`, the “bacterial growth OD600 3 h p.i., % of EV36+DMSO+T7 control (lower = more lysis)” value is reported as 100% (inactive).
In the case of `O=C(Nc1nc2c(F)cc(F)cc2s1)c1ccccc1`, the “bacterial growth OD600 3 h p.i., % of EV36+DMSO+T7 control (lower = more lysis)” value is reported as 103% (inactive).
For `Cc1cc(C)c2nc(NC(=O)c3ccccn3)sc2c1`, the “bacterial growth OD600 3 h p.i., % of EV36+DMSO+T7 control (lower = more lysis)” value was 37% (inactive).
In the case of `O=C(Nc1nc2ccccc2s1)c1ccncc1`, the “bacterial growth OD600 3 h p.i., % of EV36+DMSO+T7 control (lower = more lysis)” value is reported as 118% (inactive).
For `O=C(Nc1nc2c(F)cccc2s1)c1ccccn1`, the “bacterial growth OD600 3 h p.i., % of EV36+DMSO+T7 control (lower = more lysis)” value was 100% (inactive).
In the case of `O=C(Nc1nc2c(Cl)cc(Cl)cc2s1)c1ccccn1`, the “bacterial growth OD600 3 h p.i., % of EV36+DMSO+T7 control (lower = more lysis)” value is reported as 101% (inactive).
In the case of `O=C(Nc1nc2ccc(F)cc2s1)c1ccccn1`, the “bacterial growth OD600 3 h p.i., % of EV36+DMSO+T7 control (lower = more lysis)” value is reported as 105% (inactive).
In the case of `O=C(Nc1nc2c(F)cc(F)cc2s1)c1ccncc1`, the “bacterial growth OD600 3 h p.i., % of EV36+DMSO+T7 control (lower = more lysis)” value is reported as 93% (inactive).
For `O=C(Nc1nc2ccccc2s1)c1cccnc1`, the “bacterial growth OD600 3 h p.i., % of EV36+DMSO+T7 control (lower = more lysis)” value was 93% (inactive).
